13 compounds from ChEMBL document CHEMBL1687736, “Identification and biochemical characterization of small-molecule inhibitors of Clostridium botulinum neurotoxin serotype A” (Antimicrob Agents Chemother, 2009) can be followed below.

For orientation: inhibition means the change of the read-out against control, counted positive when it falls. As a reminder, the IC50 is the point on the concentration scale where inhibition reaches its midpoint. Broadly, the Ki is a measure of affinity in units of concentration, obtained from inhibition or displacement. Lower therefore signals tighter binding.

Calls of active or inactive are those of the source. No cut-off for these calls is given here.

For series [1], the target named is Botulinum neurotoxin type A (Clostridium botulinum) (UniProt P0DPI0). The series can be described thus: Inhibition of protease activity of recombinant full-length Clostridium botulinum BoNT/A light chain at 20 uM after 5 mins by HPLC-based assay. An outline of the steps:
(§1)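 Full-length recombinant BoNT/A LC (110-140 nM) with 0.8 mM SNAP-25 17-mer peptide in 50 mM HEPES pH 7.3. Compound was added from DMSO stock without preincubation, then LC, 5 min at 37°C. TFA stop, reverse-phase HPLC. Percent inhibition came from substrate cleaved with versus without compound; the 20 µM data are means ± SD of two independent assays.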

Series [2] shares this target. In words: Inhibition of protease activity of recombinant full-length Clostridium botulinum BoNT/A light chain at 200 uM after 5 mins by HPLC-based assay. The method, boiled down: as §1
A short description of series [3]: Cytotoxicity against mouse Neuro2a cells at >= 10 uM. Type of series: cell-based. The following applies: n2a.
Series [4] deals with Botulinum neurotoxin type A (Clostridium botulinum) (UniProt P0DPI0). In words: Inhibition of Clostridium botulinum BoNT/A-mediated neuromuscular block in CD1 mouse phrenic nerve hemidiaphragm assessed as time required to 50% loss of twitch tension at 0.5 uM after 15 to 20 mins.
Chain of Botulinum neurotoxin type A (Clostridium botulinum) (P0DPI0 2-448 limits assumed): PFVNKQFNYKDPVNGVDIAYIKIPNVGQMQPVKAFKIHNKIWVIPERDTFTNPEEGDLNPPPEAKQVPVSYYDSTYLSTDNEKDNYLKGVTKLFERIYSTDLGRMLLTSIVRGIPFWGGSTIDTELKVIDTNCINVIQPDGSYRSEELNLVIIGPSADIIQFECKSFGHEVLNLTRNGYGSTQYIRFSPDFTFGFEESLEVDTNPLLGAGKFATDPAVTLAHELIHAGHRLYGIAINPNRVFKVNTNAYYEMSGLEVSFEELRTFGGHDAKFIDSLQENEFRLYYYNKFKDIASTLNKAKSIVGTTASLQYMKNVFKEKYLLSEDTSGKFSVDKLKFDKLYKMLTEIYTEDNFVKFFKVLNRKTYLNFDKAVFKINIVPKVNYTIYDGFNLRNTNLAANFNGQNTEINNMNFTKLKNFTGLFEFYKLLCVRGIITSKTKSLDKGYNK
The nature of series [5]: Inhibition of zinc carboxypeptidase A at up to 20 uM. An outline of the steps:
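Carboxypeptidase A kit plate assay: CPA with compounds from DMSO at various concentrations, 5 min at 25°C, then stop solution and absorbance read at 350 nm. Percent inhibition was taken versus CPA with DMSO; potato tuber CPA inhibitor served as control. Two independent determinations, each in triplicate.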

Series [6] has as its target Botulinum neurotoxin type A (Clostridium botulinum) (UniProt P0DPI0). In words: Inhibition of Clostridium botulinum BoNT/A light chain-mediated SNAP-25 cleavage in mouse Neuro2a cells at 15 uM after 30 mins by Western blotting. Type of series: cell-based. Background: Immunoblotting shows a protein as a band on a membrane.
In series [7] the target is T1, Botulinum neurotoxin type B (Clostridium botulinum) (UniProt P10844).
T1 sequence (whole entry): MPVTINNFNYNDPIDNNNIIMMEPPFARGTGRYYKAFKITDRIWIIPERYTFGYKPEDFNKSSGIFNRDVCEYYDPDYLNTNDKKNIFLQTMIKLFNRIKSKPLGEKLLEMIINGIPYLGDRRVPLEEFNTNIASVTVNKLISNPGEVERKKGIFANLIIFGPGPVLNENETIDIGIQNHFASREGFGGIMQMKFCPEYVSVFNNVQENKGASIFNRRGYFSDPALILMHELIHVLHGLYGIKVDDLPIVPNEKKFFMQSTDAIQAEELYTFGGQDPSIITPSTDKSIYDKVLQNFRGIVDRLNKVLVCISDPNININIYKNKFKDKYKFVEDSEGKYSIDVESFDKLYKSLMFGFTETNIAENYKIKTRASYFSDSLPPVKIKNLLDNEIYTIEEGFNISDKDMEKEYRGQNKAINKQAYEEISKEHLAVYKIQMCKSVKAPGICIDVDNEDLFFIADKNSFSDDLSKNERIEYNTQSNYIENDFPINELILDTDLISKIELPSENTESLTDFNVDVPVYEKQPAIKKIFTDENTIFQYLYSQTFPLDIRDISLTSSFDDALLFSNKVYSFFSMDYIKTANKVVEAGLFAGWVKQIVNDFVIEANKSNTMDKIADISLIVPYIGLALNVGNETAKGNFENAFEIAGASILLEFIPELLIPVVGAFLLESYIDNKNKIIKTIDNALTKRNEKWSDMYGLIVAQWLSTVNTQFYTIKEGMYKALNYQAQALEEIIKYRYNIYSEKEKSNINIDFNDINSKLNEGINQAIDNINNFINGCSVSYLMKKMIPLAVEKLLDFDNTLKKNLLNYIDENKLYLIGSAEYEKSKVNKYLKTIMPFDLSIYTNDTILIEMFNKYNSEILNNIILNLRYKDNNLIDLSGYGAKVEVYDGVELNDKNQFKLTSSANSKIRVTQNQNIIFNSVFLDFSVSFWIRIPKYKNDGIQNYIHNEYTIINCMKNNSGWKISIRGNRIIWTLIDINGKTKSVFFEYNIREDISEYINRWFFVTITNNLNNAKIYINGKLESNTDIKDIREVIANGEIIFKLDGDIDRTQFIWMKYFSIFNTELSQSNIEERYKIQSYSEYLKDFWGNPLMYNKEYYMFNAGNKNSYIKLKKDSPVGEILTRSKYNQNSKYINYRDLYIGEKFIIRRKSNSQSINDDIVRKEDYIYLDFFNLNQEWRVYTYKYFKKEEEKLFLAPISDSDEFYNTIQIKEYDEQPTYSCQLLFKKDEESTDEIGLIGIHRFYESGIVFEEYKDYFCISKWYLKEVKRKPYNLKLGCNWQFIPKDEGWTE
In words: Inhibition of protease activity of recombinant full-length Clostridium botulinum BoNT/B light chain at 20 uM after 5 mins by HPLC-based assay. An outline of the steps: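 Recombinant BoNT/B LC (30-40 nM) with 0.4 mM 35-mer human VAMP-2 (60-94) peptide, 1 mM DTT, 50 mM HEPES pH 7.3. Compound was added at 20 µM final without preincubation, then 5 min at 37°C. TFA stop, reverse-phase HPLC quantification of cleavage. Means ± SD of two independent assays.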

The target of series [8] is T2, Botulinum neurotoxin type A (Clostridium botulinum, UniProt P0DPI0). The series can be described thus: Inhibition of protease activity of recombinant Clostridium botulinum BoNT/A (1 to 425) light chain after 5 mins by HPLC-based assay. The method, boiled down:
(§2)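 Recombinant BoNT/A light chain, full-length at 140 nM or truncated (residues 1-425) at 620 nM final, with 0.8 mM 17-mer SNAP-25 (187-203) peptide in 50 mM HEPES pH 7.3. Inhibitor was added from DMSO at nine concentrations, then 5 min at 37°C. Stopped with 0.7% TFA, cleavage quantified by reverse-phase HPLC, and IC50 derived by log-probit analysis.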

The target in series [9] is T2, Botulinum neurotoxin type A. In words: Inhibition of protease activity of recombinant full-length Clostridium botulinum BoNT/A light chain after 5 mins by HPLC-based assay. An outline of the steps: as §2
The target in series [10] is Botulinum neurotoxin type A (Clostridium botulinum) (UniProt P0DPI0). The series can be described thus: Inhibition of Clostridium botulinum BoNT/A light chain-mediated SNAP-25 cleavage in mouse Neuro2a cells at 10 uM after 30 mins by Western blotting. Type of series: cell-based.
Series [11] has the same target. The series can be described thus: Inhibition of Clostridium botulinum BoNT/A-mediated neuromuscular block in CD1 mouse phrenic nerve hemidiaphragm assessed as time required to 50% loss of twitch tension at 10 uM after 15 to 20 mins.
Series [12] shares this target. In words: Inhibition of Clostridium botulinum BoNT/A-mediated neuromuscular block in CD1 mouse phrenic nerve hemidiaphragm assessed as time required to 50% loss of twitch tension at 20 uM after 15 to 20 mins.
Series [13] deals with T2, Botulinum neurotoxin type A. The series can be described thus: Binding affinity to Clostridium botulinum BoNT/A.
Series [14] has as its target Botulinum neurotoxin type A (Clostridium botulinum) (UniProt P0DPI0). In words: Inhibition of Clostridium botulinum BoNT/A-mediated neuromuscular block in CD1 mouse phrenic nerve hemidiaphragm assessed as time required to 50% loss of twitch tension at 5 uM after 15 to 20 mins.

T2 sequence (P0DPI0 2-448 limits assumed): as the sequence (P0DPI0 2-448 limits assumed) above

`O=[N+]([O-])c1ccc(NC(c2ccccc2)c2ccc3cccnc3c2O)cc1` (racemic): the inhibition was 52% in series [1] and 87% in series [2]. For the same compound, the Activity result in [3] was “Toxic”.

On to `CCOc1ccc(C(Nc2cccnc2)c2cc(Cl)c3cccnc3c2O)cc1` (racemic), for which, in series [4], the TIME amounted to 4.52 h. For the same compound, the inhibition in series [2] amounted to 96.2%; in [7], 31.2%. Besides, the outcome in series [5] was inactive. Besides, the outcome in series [6] was Active. Further, the IC50 was 1600 nM in series [8] and 2100 nM in series [9]. In addition, the inhibition result in series [10] was “Active”.

`Oc1c(C(Nc2ccccn2)c2ccccc2)ccc2cccnc12` (racemic): in [5], the result was inactive. Moreover, in series [6], the outcome was Active. Also, the inhibition in [7] amounted to 8.8%. Moreover, the IC50 in series [8] came to 1500 nM; in [9] it was 1600 nM. For the same compound, the TIME in series [11] amounted to 4.44 h. Also, the inhibition result in series [10] is “Active”.

For `Oc1c(C(Nc2cccc3cccnc23)c2ccccc2)ccc2cccnc12` (racemic), the TIME in series [12] was 1.09 h. Moreover, the figures for the inhibition in [2], in series [7] and in series [10] were 91.9%, 6.9% and 66%, respectively. Further, the result in [5] was inactive. Further, the outcome in series [6] was Active. The IC50 in [8] stood at 3900 nM; in series [9], 3200 nM.

On to `O=[N+]([O-])c1ccc(NCCNc2ccc([N+](=O)[O-])cc2)cc1`, for which the results for the inhibition in series [1] and in series [2] were 44% and 80%, respectively.

With `Cc1ccc(NC(=O)/C(CC(=O)c2sc(Nc3ccccc3Cl)nc2C)=N/Nc2ccc([N+](=O)[O-])cc2[N+](=O)[O-])c(C)c1`, the figures for the inhibition in series [1] and in series [2] were 51% and 85%, respectively.

For `CC(CO)(Nc1ccc([N+](=O)[O-])cc1[N+](=O)[O-])C(=O)O` (racemic), the inhibition came to 29% in [1] and 65% in [2].

Take `Cc1ccc([N+](=O)[O-])cc1NC(=O)NNC(=O)CNC(=O)NCc1ccco1`: the inhibition in series [1] is 52%; in series [2], 75%.

Consider Ac-CRATKML-NH2, for which, in series [12], the outcome was inactive and the TIME turned out to be 0.878 h. In series [13], this compound displayed a Ki of 1900 nM.

For `O=[N+]([O-])c1cccc(CN(Cc2cccc([N+](=O)[O-])c2O)c2ccccc2)c1O`, the inhibition in [1] was found to be 37%; in series [2], 75%.

For `Oc1c(C(Nc2cccnc2)c2ccccc2F)ccc2cccnc12` (racemic), the inhibition was 92.8% in [2], 16.8% in series [7] and 68% in series [10]. Besides, the result in series [5] was inactive. Further, the result in [6] was Active. Moreover, the figures for the IC50 in series [8] and in [9] were 2400 nM and 3900 nM, respectively. Also, the TIME in series [11] stood at 4.68 h.

Take `O=C1c2ccccc2C(=O)N1CNc1ccccc1/C(=N/Nc1ccc([N+](=O)[O-])cc1[N+](=O)[O-])c1ccccc1`: the inhibition in [1] came out at 49%; in series [2] it was 82%.

`Oc1c(C(Nc2cccnc2)c2ccc(C(F)(F)F)cc2)ccc2cccnc12` (racemic): the figures for the inhibition in series [2] and in [7] were 92.7% and 30.2%, respectively. Further, the outcome in series [5] was inactive. In addition, the result in series [6] was Active. The TIME in series [14] amounted to 3.6 h. Further, the results for the IC50 in series [8] and in series [9] were 5000 nM and 4700 nM, respectively. In series [10], the inhibition result was “Active”.
